Most compounds without a hit are left out; they make up all but 3.8% or so of the library.
KCNQ1 inh: blocks the human KCNQ1 potassium channel; P51787; B-score at 10 µM; hit rate 1.3% among 310,000; CHO-K1 KCNQ1, FluxOR thallium flux fluorescence; active compounds read high;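 active = compounds whose thallium flux B-score, printed positive for inhibition, exceeds three library SD while starting fluorescence stays within three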;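 also: channel opened by potassium depolarization with thallium stimulus after 20 min compound exposure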
Kir21 block: inhibitors of mouse Kir2.1 inward-rectifier potassium channel | P35561 | HEK293-Kir2.1, FluxOR thallium flux fluorescence; active compounds read low | B-score at 10 µM | hit rate 0.85% among 310,000 | AID 1672;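 active = fluorescence ratio B-score at or below minus 3 SD of library scores, with starting-brightness B-score within 2 SD, cut at about -4.2 in these data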;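 also: channel flux triggered by added potassium and thallium sulfate stimulus; B-score of peak minus minimum fluorescence over baseline after thallium stimulus; more negative B-score means stronger Kir2.1 block with less thallium influx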
Target sequence (P35561 whole entry, looked up): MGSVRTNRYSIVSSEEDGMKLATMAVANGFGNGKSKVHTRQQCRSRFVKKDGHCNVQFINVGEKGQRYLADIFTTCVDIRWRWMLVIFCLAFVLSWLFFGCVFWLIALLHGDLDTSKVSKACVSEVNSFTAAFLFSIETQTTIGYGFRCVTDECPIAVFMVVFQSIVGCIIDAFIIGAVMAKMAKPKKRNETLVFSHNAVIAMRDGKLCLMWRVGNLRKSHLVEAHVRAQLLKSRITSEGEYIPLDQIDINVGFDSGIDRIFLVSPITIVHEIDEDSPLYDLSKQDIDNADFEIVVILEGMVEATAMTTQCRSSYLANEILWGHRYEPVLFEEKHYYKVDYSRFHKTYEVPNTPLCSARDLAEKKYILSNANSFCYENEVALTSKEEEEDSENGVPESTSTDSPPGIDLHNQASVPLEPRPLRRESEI
KCNK3 inh: human KCNK3 channel inhibition, primary screen. hit rate 0.84% among 340,000. AID 602410. O14649. B-score at 10 µM. CHO-KCNK3 thallium flux, FluxOR fluorescence; active compounds read low;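 active = B-score under library mean minus 4 SD, starting fluorescence ratio at most library mean plus 5 SD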;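 also: more negative B-score means stronger inhibition of thallium flux through KCNK3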
hERG rescue: hERG (human) protection from proarrhythmic block | Q12809 | CHO-hERG, FluxOR thallium flux, dofetilide IC70 present | activation (rescue from dofetilide block), less the hit threshold, % at 10 µM | hit rate 0.51% among 310,000;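 active = activation above the mean of controls blocked by dofetilide plus 5 SD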;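 also: thallium influx through hERG after potassium depolarization seen as dye fluorescence rise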
KCNQ1 pot: potentiators or activators of human KCNQ1 potassium channel | CHO-K1 KCNQ1, thallium flux FluxOR fluorescence; active compounds read high | B-score at 10 µM | hit rate 0.35% among 310,000;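 active = fluorescence ratio B-score, a plate-corrected score, at least three library SD, with initial intensity B-score within 5 SD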
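Assay system: CHO-K1 cells stably expressing KCNQ1. Medium: assay buffer for compound exposure, DMSO matched across wells. Timing: 37 °C overnight plating, 90-min dark dye load, 20-min compound pretreatment. Signal: kinetic FluxOR fluorescence, 10 s baseline plus 110 s post-stimulus.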
KCNK9 block: human KCNK9 channel inhibition. HEK293 KCNK9, FluxOR thallium flux fluorescence; active compounds read low. B-score at 10 µM. hit rate 1.2% among 310,000. Q9NPC2. AID 488922;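 active = ratio B-score over 3 SD below the library mean, with starting fluorescence within 5 SD of its mean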;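 also: negative B-score means less thallium flux so channel inhibition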
KCNK9 block conf: confirmation of human KCNK9 potassium channel inhibitors; shares compounds with KCNK9 block; inhibition, % at 10 µM; hit rate 43% among 4,900; HEK293 KCNK9 cells, FluxOR thallium flux fluorescence;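 active = thallium signal inhibited by more than 5 SD of the compound-free buffer control wells, on both duplicate plates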;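 also: 0% = assay buffer control wells without compound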
Kir2-1 spec: tests whether KCNK9 modulators also affect mouse Kir2.1 | shares compounds with KCNK9 block | Kir2.1 cells, FluxOR thallium flux fluorescence | inhibition, % at 10 µM | hit rate 4% among 4,900;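 active = thallium signal drop more than 5 SD beyond the mean of the no-compound control wells, seen in both duplicate plates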;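 also: signal is fluorescence rise after thallium addition divided by baseline fluorescence; plate controls were assay buffer only for no effect and full block by chlorpromazine control for full effect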
HEK293 Tl ctr: second check of KCNK9 modulator effects in non-induced HEK293 cells; hit rate 40% among 4,900; AID 492997; FluxOR thallium flux; inhibition, % at 10 µM; shares compounds with KCNK9 block;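 active = thallium signal drop beyond 5 SD of the untreated control mean, on both duplicate plates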;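 also: plate controls were buffer only IC0 wells for no effect and SID17386958 at its maximal inhibitory level for full effect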
An asterisk follows results filed as active; i = inactive; . = no result shown.

SMILES | KCNQ1 inh | Kir21 block | KCNK3 inh | hERG rescue | KCNQ1 pot | KCNK9 block | KCNK9 block conf | Kir2-1 spec | HEK293 Tl ctr
CCOc1ccc(C2C(C#N)=C(N)SC(N)=C2C#N)cc1OC | i | -0.83 | . | -9 | i | i | . | . | .
Cc1ccc(CSc2nc3ccccc3c(=O)n2CCCC(=O)NCc2ccco2)cc1 | i | -0.98 | i | -5 | i | i | . | . | .
COc1ccc(-c2nc3ccccc3c(=O)n2CCCN2CCOCC2)cc1 | i | 0.91 | i | -8 | i | i | . | . | .
Cc1ccc(NC2=C(NC(=O)c3ccccc3)C(=O)c3ccccc3C2=O)cc1Cl | i | -0.27 | i | 4 | i | i | . | . | .
Cn1c(=O)c(C(=O)NCc2ccccc2)c(O)c2ccccc21 | i | 1.2 | i | 1 | i | i | . | . | .
CC(=O)OCC(=O)C1(O)CCC2C3CCC4=CC(=O)C=CC4(C)C3(F)C(O)CC21C (configuration not stated) | . | . | i | . | . | . | . | . | .
O=C(NCc1cccc(C(F)(F)F)c1)N1CCN(C(=O)c2ccccc2)CC1 | . | . | i | . | . | . | . | . | .
CCC(C)(C)n1nnnc1CN1CCC(NC(=O)c2ccc(Br)cc2)CC1 | . | . | i | . | . | . | . | . | .
c1ccc(Nc2c(-c3ccco3)nc3ccccn23)cc1 | i | 1.6 | i | -7 | i | i | . | . | .
O=[N+]([O-])c1ccc(CN2CCN(c3ncccn3)CC2)cc1 | i | 0.58 | i | -2 | i | i | . | . | .
CC(C)Cn1c(=O)c(C(=O)Nc2cnccn2)c(O)c2ccccc21 | i | -2.9 | i | -9 | i | i | . | . | .
COc1ccccc1OCCOc1ccc(/C=C2/C(=N)N3OC(C)=CC3=NC2=O)cc1OC | i | -0.03 | i | -7 | i | i | . | . | .
COc1ccc(CCNS(=O)(=O)c2cc3c4c(c2)CC(=O)N4CCC3)cc1 | i | -0.44 | i | -5 | i | i | . | . | .
NC(=O)c1nn(-c2ccccc2)nc1NC(=O)CN1CCCCC1 | i | 0.47 | i | -10 | i | i | . | . | .
O/N=C/c1cc(Br)ccc1OCc1cccc(F)c1 | i | -2 | i | -8 | i | -8.9* | 46%* | i | 34%*
Cc1nn(CC2CC2)c(=O)n1-c1ccc(Oc2ccccc2)cc1 | i | -0.5 | i | -3 | i | i | i | i | i
COCCNC(=O)CN(C(=O)c1ccc(N2CCCC2)nc1)c1ccc(F)c(Cl)c1 | i | -0.24 | i | -7 | i | i | . | . | .
COc1ccc(-c2[nH]ncc2/C=C(/C#N)C(=O)NC2CCCCC2)cc1 | i | -1 | i | -10 | i | i | i | i | i
O=[N+]([O-])c1cc(Cl)ccc1N1CCCC1 | i | 1.7 | i | -8 | i | i | . | . | .
Cc1nn2c(NCc3ccccn3)c3c(nc2c1-c1ccccc1)CCC3 | i | -0.09 | i | -19 | i | i | . | . | .
OC1(c2ccc(OC(F)F)cc2)CSC(=Nc2cccnc2)N1C1CC1 (configuration not stated) | i | -0.99 | i | -13 | i | i | . | . | .
CC(C)n1ncc2c(C(=O)NCCOc3ccccc3F)cc(C3CC3)nc21 | . | . | i | . | . | . | . | . | .
COc1cc(CN2CCN(c3cc(C)ccc3C)CC2)cc([N+](=O)[O-])c1O | i | 0.13 | . | -13 | i | i | i | i | i
COc1cc(C(=O)Oc2cccc(C(=S)N3CCOCC3)c2)cc(OC)c1OC | i | -0.78 | i | -7 | i | i | . | . | .
CCCNC(=O)c1ccc(N2CCC3(CC2)CC(c2ccccc2)=NO3)c(NC(=O)c2ccc(Br)cc2)c1 | i | 0.01 | i | -5 | i | i | . | . | .
SMILES | KCNQ1 inh | Kir21 block | KCNK3 inh | hERG rescue | KCNQ1 pot | KCNK9 block | KCNK9 block conf | Kir2-1 spec | HEK293 Tl ctr
COc1ccc(NC(=O)CN2C(=O)NC3(CCCC3)C2=O)cc1S(=O)(=O)N1CCCCC1 | . | . | i | . | . | . | . | . | .
CC12CCC3c4ccc(O)cc4CCC3C1CCC2=O (configuration not stated) | . | . | i | . | . | . | . | . | .
Cc1cc(C)c2c(N)c(C(=O)c3ccc(Cl)c(Cl)c3)sc2n1 | i | 0 | i | -13 | i | i | . | . | .
Oc1ccccc1N1CCN(c2nc(-c3cccs3)nc3ccccc23)CC1 | i | 1.2 | i | -14 | i | -13* | 40%* | i | 28%*
NC(=O)COC(=O)c1ccccc1SCC(=O)NC1CCCCCCC1 | i | 0.24 | i | -10 | i | i | . | . | .
Cc1sc2nc(CN3CCC(C)CC3)nc(Cl)c2c1C | i | 0.21 | . | -13 | i | i | . | . | .
O=S(=O)(Nc1nc(-c2sccc2Cl)cs1)c1cc(Cl)ccc1Cl | i | 1.3 | i | 47* | 47* | i | i | i | i
CC(C1CC2CCC1C2)n1c(-c2ccco2)n[nH]c1=S (configuration not stated) | i | -5.5* | i | -4 | i | -15* | 62%* | i | i
CC(C)c1ccc(NC2CCCN(C(=O)c3cccs3)C2)cc1 (configuration not stated) | i | 0.11 | i | -8 | i | i | i | i | i
CCOc1ccccc1C(=O)NN1CCOCC1 | i | 0.91 | i | -6 | i | i | . | . | .
CCN1C(=O)[C@H]2[C@@H](c3ccc(-c4cccc(Cl)c4)c(OC)c3)N[C@@](CC(C)C)(C(=O)OC)[C@H]2C1=O | i | -0.67 | i | -9 | i | -9.9* | 44%* | i | 44%*
CCN(C(=O)CSc1ncccc1C(=O)Oc1cccc([N+](=O)[O-])c1)c1cccc(C)c1 | i | 0.7 | i | -8 | i | -19* | 52%* | i | 28%*
COc1ccc(NC(=O)CC2C(=O)N(C)C(=S)N2CCc2ccc(F)cc2)cc1 (configuration not stated) | i | 1.2 | i | -8 | i | i | . | . | .

Source: PubChem
